In ChEMBL document CHEMBL1137338, “Effects of substitution on 9-(3-bromo-4-fluorophenyl)-5,9-dihydro-3H,4H-2,6-dioxa-4- azacyclopenta[b]naphthalene-1,8-dione, a dihydropyridine ATP-sensitive potassium channel opener” (J Med Chem, 2006):

Columns and labels:
[1] = biological target: T1, Sulfonylurea receptor 2, Kir6.2 (Homo sapiens, UniProt O60706+Q14654); experiment: Ability to open human urinary bladder Kir6.2 channel containing SUR2B in Ltk cells by FLIPR assay; type: functional, cell-based
How it was run: (§1)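 Ltk- cells stably transfected with the Kir6.2/SUR2B exon 17- splice variant. Membrane potential was followed with DiBAC dye in a 96-well cell-based kinetic fluorescence (FLIPR) assay. The highest concentration tested was 10 µM. Each compound's maximal fluorescence response was expressed as % of the response to the reference opener.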

[2] = biological target: T1, Sulfonylurea receptor 2, Kir6.2; experiment: Activity against pig bladder KATP channel opening assessed as ability to relax field-stimulated pig detrusor; type: functional, Sus scrofa; conditions: target entry is the homologue from another species
[3] = biological target: T2, Sulfonylurea receptor 2, Kir6.2 (Homo sapiens) (UniProt Q14654+O60706); experiment: Ability to open human urinary bladder Kir6.2 containing SUR2B in Ltk cells by FLIPR assay relative to P1075; type: functional, cell-based; how it was run: as §1
[4] = biological target: T2, Sulfonylurea receptor 2, Kir6.2 (Homo sapiens); experiment: Activity against pig bladder KATP channel opening assessed as ability to relax field-stimulated pig detrusor relative to P1075; type: functional; conditions: Sus scrofa; target entry is the homologue from another species

T1 sequence (Q14654 whole entry, canonical isoform): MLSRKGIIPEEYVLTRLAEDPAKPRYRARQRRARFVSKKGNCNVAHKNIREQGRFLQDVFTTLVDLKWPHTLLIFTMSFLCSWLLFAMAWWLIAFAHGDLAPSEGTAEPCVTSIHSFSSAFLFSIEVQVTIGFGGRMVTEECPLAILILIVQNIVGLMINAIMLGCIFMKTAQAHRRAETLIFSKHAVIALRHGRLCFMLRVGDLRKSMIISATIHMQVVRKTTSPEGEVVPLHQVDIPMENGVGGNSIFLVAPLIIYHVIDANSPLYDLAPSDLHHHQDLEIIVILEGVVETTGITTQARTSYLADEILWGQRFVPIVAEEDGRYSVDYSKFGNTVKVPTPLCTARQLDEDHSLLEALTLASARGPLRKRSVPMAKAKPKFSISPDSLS
T1 sequence (O60706 whole entry, canonical isoform): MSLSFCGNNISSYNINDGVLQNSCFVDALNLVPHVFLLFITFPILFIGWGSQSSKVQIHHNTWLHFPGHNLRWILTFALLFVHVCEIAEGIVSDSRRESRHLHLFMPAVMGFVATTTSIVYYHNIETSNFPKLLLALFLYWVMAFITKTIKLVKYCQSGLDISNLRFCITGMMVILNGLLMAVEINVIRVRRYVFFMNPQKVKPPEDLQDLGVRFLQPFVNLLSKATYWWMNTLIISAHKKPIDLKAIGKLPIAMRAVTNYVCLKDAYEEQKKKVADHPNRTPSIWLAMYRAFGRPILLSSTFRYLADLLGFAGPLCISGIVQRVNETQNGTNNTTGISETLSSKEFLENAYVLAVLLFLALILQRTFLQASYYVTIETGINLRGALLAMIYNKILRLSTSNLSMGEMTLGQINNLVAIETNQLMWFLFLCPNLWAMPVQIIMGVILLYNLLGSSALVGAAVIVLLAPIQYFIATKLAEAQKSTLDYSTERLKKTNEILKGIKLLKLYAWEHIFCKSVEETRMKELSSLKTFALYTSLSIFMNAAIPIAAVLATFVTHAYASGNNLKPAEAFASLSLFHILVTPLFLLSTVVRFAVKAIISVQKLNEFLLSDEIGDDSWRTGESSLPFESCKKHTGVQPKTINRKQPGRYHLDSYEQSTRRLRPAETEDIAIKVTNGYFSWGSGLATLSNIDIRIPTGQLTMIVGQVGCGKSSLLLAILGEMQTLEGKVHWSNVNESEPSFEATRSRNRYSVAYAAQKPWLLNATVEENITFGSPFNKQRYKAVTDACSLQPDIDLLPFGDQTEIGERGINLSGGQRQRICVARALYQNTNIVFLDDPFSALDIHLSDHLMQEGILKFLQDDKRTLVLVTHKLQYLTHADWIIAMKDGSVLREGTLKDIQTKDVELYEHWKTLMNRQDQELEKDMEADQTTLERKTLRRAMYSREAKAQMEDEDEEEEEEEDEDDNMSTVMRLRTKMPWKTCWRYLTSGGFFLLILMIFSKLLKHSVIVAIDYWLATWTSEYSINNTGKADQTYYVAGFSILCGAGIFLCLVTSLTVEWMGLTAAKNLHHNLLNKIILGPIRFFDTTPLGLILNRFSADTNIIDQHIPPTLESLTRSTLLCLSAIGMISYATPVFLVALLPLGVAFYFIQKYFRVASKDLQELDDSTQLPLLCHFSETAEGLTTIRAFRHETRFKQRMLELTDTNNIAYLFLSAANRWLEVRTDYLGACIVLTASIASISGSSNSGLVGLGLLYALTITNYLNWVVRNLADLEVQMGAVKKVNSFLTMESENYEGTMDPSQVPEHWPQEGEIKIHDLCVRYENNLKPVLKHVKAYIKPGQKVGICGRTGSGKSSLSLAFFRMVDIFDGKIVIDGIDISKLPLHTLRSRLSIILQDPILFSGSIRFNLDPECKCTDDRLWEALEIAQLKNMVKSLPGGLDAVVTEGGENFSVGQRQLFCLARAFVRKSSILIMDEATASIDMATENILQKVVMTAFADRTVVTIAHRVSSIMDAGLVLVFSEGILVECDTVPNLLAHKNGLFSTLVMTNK

Row | SMILES | EC50 [1] [nM] | EC50 [2] [nM] | Efficacy [3] [%] | Efficacy [4] [%]
1 | O=C1COCC2=C1[C@@H](c1ccc(F)c(Br)c1)C1=C(COC1=O)N2 | 63.1 | 589 | 107 | 95
2 | CC[C@@H]1OC(O)=C2C1=NC1=C(C(=O)OCC1)[C@H]2c1ccc(F)c(Br)c1 | 324 | – | 71 | –
3 | CC1(C)OCC2=C(C1=O)C(c1ccc(F)c(Br)c1)C1=C(O)C(C)(C)OCC1=N2 (stereo unspecified) | 3890 | – | 61 | –
4 | CCC1(CC)OCC2=NC3=C(C(=O)COC3)C(c3ccc(F)c(Br)c3)C2=C1O (stereo unspecified) | 13800 | – | 42 | –
5 | CC1(C)OCC2=NC3=C(C(=O)COC3)C(c3ccc(F)c(Br)c3)C2=C1O (stereo unspecified) | 17 | – | 96 | –
6 | CC1(C)OCC(=O)C2=C1N=C1COC(O)=C1C2c1ccc(F)c(Br)c1 (stereo unspecified) | 120 | – | 73 | –
7 | CC1(C)OC(O)=C2C1=NC1=C(C(=O)COC1)C2c1ccc(F)c(Br)c1 (stereo unspecified) | 26.9 | – | 77 | –
8 | O=C1CCCC2=C1[C@H](c1ccc(F)c(Br)c1)C1=C(CCS1(=O)=O)N2 | 158 | – | 90 | –
9 | O=C1COCC2=C1C(c1ccc(F)c(Br)c1)C1=C(O)COCC1=N2 (stereo unspecified) | 27.5 | 126 | 87 | 97
10 | CC[C@H]1OC(O)=C2C1=NC1=C(C(=O)CSC1)[C@H]2c1ccc(F)c(Br)c1 [listing 1 of 2 here] | – | 955 | – | –
11 | CC[C@H]1OC(O)=C2C1=NC1=C(C(=O)CSC1)[C@H]2c1ccc(F)c(Br)c1 [listing 2 of 2 here] | – | – | – | 38
12 | CCC[C@H]1OC(O)=C2C1=NC1=C(C(=O)COC1)[C@H]2c1ccc(F)c(Br)c1 (racemic) | 155 | 794 | – | –
13 | CC[C@H]1OC(O)=C2C1=NC1=C(C(=O)COC1)[C@H]2c1ccc(F)c(Br)c1 (racemic) | 95.5 | 490 | – | –
14 | CC[C@H]1OCC2=C(C1=O)[C@@H](c1ccc(F)c(Br)c1)C1=C(O)OCC1=N2 (racemic) | 1020 | – | 97 | –
15 | CC[C@@H]1CC(O)=C2C1=NC1=C(C(=O)COC1)[C@H]2c1ccc(F)c(Br)c1 (relative stereo) | 1.17 | – | 88 | –
16 | CC(C)[C@@H]1OC(O)=C2C1=NC1=C(C(=O)COC1)[C@H]2c1ccc(F)c(Br)c1 (relative stereo) | > 10000 | 1200 | – | 97
17 | CC[C@H]1OC(O)=C2C1=NC1=C(C(=O)OCC1)[C@H]2c1ccc(F)c(Br)c1 (relative stereo) | 5010 | – | 54 | –
18 | CC[C@@H]1OC(O)=C2C1=NC1=C(C(=O)CSC1)[C@H]2c1ccc(F)c(Br)c1 (relative stereo) | 155 | – | 74 | –
19 | C[C@@H]1C2=C(C(=O)N1C)[C@H](c1ccc(F)c(Br)c1)C1=C(O)COCC1=N2 (relative stereo) | 316 | – | 92 | –
20 | CC[C@H]1OCC(=O)C2=C1N=C1COC(O)=C1[C@@H]2c1ccc(F)c(Br)c1 (relative stereo) | 18.2 | – | 90 | –

Row | SMILES | EC50 [1] [nM] | EC50 [2] [nM] | Efficacy [3] [%] | Efficacy [4] [%]
21 | C[C@H]1C2=C(C(=O)N1C)[C@H](c1ccc(F)c(Br)c1)C1=C(COCC1=O)N2 (relative stereo) | 2.75 | – | 102 | –
22 | CC[C@@H]1OC(O)=C2C1=NC1=C(C(=O)OC1)[C@H]2c1ccc(F)c(Br)c1 (relative stereo) | 6.03 | – | 94 | –
23 | CC[C@@H]1OCC(=O)C2=C1N=C1COC(O)=C1[C@@H]2c1ccc(F)c(Br)c1 (relative stereo) | 933 | – | 74 | –
24 | CC[C@@H]1OC(O)=C2C1=NC1=C(C(=O)C(C)(C)OC1)[C@H]2c1ccc(F)c(Br)c1 (relative stereo) | 14.5 | – | 105 | –
25 | C[C@@H]1OC(=O)C2=C1NC1=C([C@H]2c2ccc(F)c(Br)c2)S(=O)(=O)CC1 (relative stereo) | 135 | – | 93 | –
26 | C[C@H]1OC(=O)C2=C1NC1=C([C@H]2c2ccc(F)c(Br)c2)S(=O)(=O)CC1 (relative stereo) | 407 | – | 86 | –
27 | C[C@H]1OC(=O)C2=C1NC1=C([C@H]2c2ccc(F)c(Br)c2)S(=O)(=O)CCC1 (relative stereo) | 224 | – | 99 | –
28 | C[C@@H]1OC(=O)C2=C1NC1=C([C@H]2c2ccc(F)c(Br)c2)S(=O)(=O)CCC1 (relative stereo) | 56.2 | – | 102 | –
29 | CC[C@H]1OC(O)=C2C1=NC1=C(C(=O)CSC1)[C@H]2c1ccc(F)c(Br)c1 (relative stereo) | 102 | 891 | – | –
30 | C[C@@H]1OCC(=O)C2=C1N=C1COC(O)=C1[C@@H]2c1ccc(F)c(Br)c1 (relative stereo) | 102 | – | 73 | –
31 | CCCC[C@@H]1OC(O)=C2C1=NC1=C(C(=O)COC1)[C@H]2c1ccc(F)c(Br)c1 (relative stereo) | 29.5 | – | 67 | –
32 | COC[C@@H]1OC(O)=C2C1=NC1=C(C(=O)COC1)[C@H]2c1ccc(F)c(Br)c1 (relative stereo) | 9.77 | – | 100 | –
33 | O=C1COCC2=C1[C@@H](c1ccc(F)c(Br)c1)C1=C(O)O[C@@H](c3ccccc3)C1=N2 (relative stereo) | 257 | 1290 | 68 | 91
34 | CC[C@H]1OC(O)=C2C1=NC1=C(C(=O)CCC1)[C@H]2c1ccc(F)c(Br)c1 (relative stereo) | 251 | – | 83 | –
35 | CC[C@@H]1OC(O)=C2C1=NC1=C(C(=O)COC1(C)C)[C@H]2c1ccc(F)c(Br)c1 (relative stereo) | 1740 | – | 59 | –
36 | CC[C@@H]1OC(O)=C2C1=NC1=C(C(=O)CCC1)[C@H]2c1ccc(F)c(Br)c1 (relative stereo) | 56.2 | – | 87 | –
37 | C[C@H]1OCC(=O)C2=C1N=C1COC(O)=C1[C@@H]2c1ccc(F)c(Br)c1 (relative stereo) | 1.82 | – | 96 | –
38 | CC[C@H]1OC(O)=C2C1=NC1=C(C(=O)OC1)[C@H]2c1ccc(F)c(Br)c1 (relative stereo) | 72.4 | – | 74 | –
39 | CC[C@@H]1OCC2=C(C1=O)[C@@H](c1ccc(F)c(Br)c1)C1=C(O)OCC1=N2 (stereo in doubt; 10a) [listing 1 of 2 here] | 776 | 2690 | – | –
40 | CC[C@@H]1OCC2=C(C1=O)[C@@H](c1ccc(F)c(Br)c1)C1=C(O)OCC1=N2 (stereo in doubt; 10a) [listing 2 of 2 here] | – | – | 83 | 86

Row | SMILES | EC50 [1] [nM] | EC50 [2] [nM] | Efficacy [3] [%] | Efficacy [4] [%]
41 | CC[C@@H]1OCC2=C(C1=O)[C@@H](c1ccc(F)c(Br)c1)C1=C(O)OCC1=N2 (stereo in doubt; 10b) [listing 1 of 2 here] | 1380 | 891 | – | –
42 | CC[C@@H]1OCC2=C(C1=O)[C@@H](c1ccc(F)c(Br)c1)C1=C(O)OCC1=N2 (stereo in doubt; 10b) [listing 2 of 2 here] | – | – | 46 | 95
43 | C[C@@H]1OC(O)=C2C1=NC1=C(C(=O)COC1)[C@H]2c1ccc(F)c(Br)c1 (stereo in doubt; 17a) [listing 1 of 2 here] | 0.912 | 35.5 | – | –
44 | C[C@@H]1OC(O)=C2C1=NC1=C(C(=O)COC1)[C@H]2c1ccc(F)c(Br)c1 (stereo in doubt; 17a) [listing 2 of 2 here] | – | – | 105 | 97
45 | CC[C@H]1OC(O)=C2C1=NC1=C(C(=O)COC1)[C@H]2c1ccc(F)c(Br)c1 (stereo in doubt; 21a) [listing 1 of 2 here] | 7240 | 2950 | – | –
46 | CC[C@H]1OC(O)=C2C1=NC1=C(C(=O)COC1)[C@H]2c1ccc(F)c(Br)c1 (stereo in doubt; 21a) [listing 2 of 2 here] | – | – | 54 | 94
47 | CC(C)C[C@H]1OC(O)=C2C1=NC1=C(C(=O)COC1)[C@H]2c1ccc(F)c(Br)c1 (stereo in doubt; 31b) [listing 1 of 2 here] | 10000 | 102 | – | –
48 | CC(C)C[C@H]1OC(O)=C2C1=NC1=C(C(=O)COC1)[C@H]2c1ccc(F)c(Br)c1 (stereo in doubt; 31b) [listing 2 of 2 here] | – | – | 59 | 35
49 | CCC[C@H]1OC(O)=C2C1=NC1=C(C(=O)COC1)[C@H]2c1ccc(F)c(Cl)c1 (stereo in doubt; 39b) | 91.2 | 129 | – | –
50 | CCC[C@H]1OC(O)=C2C1=NC1=C(C(=O)COC1)[C@H]2c1ccc(F)c(I)c1 (stereo in doubt; 41b) [listing 1 of 2 here] | 26.9 | 229 | – | –
51 | CCC[C@H]1OC(O)=C2C1=NC1=C(C(=O)COC1)[C@H]2c1ccc(F)c(I)c1 (stereo in doubt; 41b) [listing 2 of 2 here] | – | – | 94 | 86
52 | CC[C@H]1OCC(O)=C2C1=NC1=C(C(=O)COC1)[C@H]2c1ccc(F)c(I)c1 (stereo in doubt; 73b) | – | – | 53 | –
53 | CC[C@H]1OCC(O)=C2C1=NC1=C(C(=O)COC1)[C@H]2c1ccc(Cl)c(Cl)c1 (stereo in doubt; 74a) | – | – | 118 | –
54 | CC[C@H]1OCC(O)=C2C1=NC1=C(C(=O)COC1)[C@H]2c1ccc(Cl)c(Br)c1 (stereo in doubt; 75a) | – | – | 89 | –
55 | CC[C@H]1OCC(O)=C2C1=NC1=C(C(=O)COC1)[C@H]2c1ccc(Cl)c(Br)c1 (stereo in doubt; 75b) | – | – | 54 | –
56 | CC[C@H]1OCC(O)=C2C1=NC1=C(C(=O)COC1)[C@H]2c1ccc(Br)c(Cl)c1 (stereo in doubt; 76a) | – | – | 76 | –
57 | CC[C@H]1OCC(O)=C2C1=NC1=C(C(=O)COC1)[C@H]2c1ccc(Br)c(Br)c1 (stereo in doubt; 77a) | – | – | 120 | –
58 | CC[C@H]1OCC(O)=C2C1=NC1=C(C(=O)COC1)[C@H]2c1ccc(Br)c(Br)c1 (stereo in doubt; 77b) | – | – | 104 | –
59 | CC[C@H]1OCC(O)=C2C1=NC1=C(C(=O)COC1)[C@H]2c1ccc(C)c(Br)c1 (stereo in doubt; 78a) | – | – | 94 | –
60 | CC[C@H]1OCC(O)=C2C1=NC1=C(C(=O)COC1)[C@H]2c1ccc(C)c(Br)c1 (stereo in doubt; 78b) | – | – | 56 | –
